In ChEMBL document CHEMBL1144477, “Design, synthesis and cytotoxic properties of novel 1-[4-(2-alkylaminoethoxy)phenylcarbonyl]-3,5-bis(arylidene)-4-piperidones and related compounds” (Eur J Med Chem, 2007):

How the values were obtained:
Format in all cases: cell-based
[1] = test system: HCT-15; assay: Cytotoxicity against human HCT15 cells
[2] = test system: KM12; assay: Cytotoxicity against human KM12 cells
[3] = test system: K562; assay: Cytotoxicity against human K562 cells
[4] = Cytotoxicity against human RPMI8226 cells; settings: RPMI-8226
[5] = test system: L1210; assay: Cytotoxicity against […] mouse L1210 cells
In short: (§1)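 Human Molt 4/C8 and CEM T-lymphocytes and murine L1210 cells were each exposed to at least three compound concentrations at 37 °C for 48 h. Growth inhibition was then measured, and IC50 values were derived from it.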

[6] = Cytotoxicity against human Molt4/C8 cells; settings: MOLT-4; in short: as §1
[7] = test system: SW-620; assay: Cytotoxicity against human SW620 cells
[8] = test system: HCC 2998; assay: Cytotoxicity against human HCC2998 cells
[9] = Cytotoxicity against human HL60 (TB) cells; settings: HL-60
[10] = test system: CCRF-CEM; assay: Cytotoxicity against human CEM cells; in short: as §1
[11] = test system: COLO 205; assay: Cytotoxicity against human COLO205 cells
[12] = test system: SR; assay: Cytotoxicity against human SR cells
[13] = test system: HCT-116; assay: Cytotoxicity against human HCT116 cells
[14] = Cytotoxicity against human NCI49 cell lines

Compound	IC50 [1] [nM]	IC50 [2] [nM]	IC50 [3] [nM]	IC50 [4] [nM]	IC50 [5] [µM]	IC50 [6] [nM]	IC50 [7] [nM]	IC50 [8] [nM]	IC50 [9] [nM]	IC50 [10] [nM]	IC50 [11] [nM]	IC50 [12] [nM]	IC50 [13] [nM]	IC50 [14] [nM]
CC[N+](C)(CC)CCOc1ccc(C(=O)N2C/C(=C\c3ccccc3)C(=O)/C(=C/c3ccccc3)C2)cc1	> 50100	43700	43700	17400	160	124000	30200	28200	> 50100	110000	20400	38000	> 50100	> 41700
CC[N+](C)(CC)CCOc1ccc(C(=O)N2C/C(=C\c3ccc(Cl)cc3)C(=O)/C(=C/c3ccc(Cl)cc3)C2)cc1	–	–	–	–	729	55800	–	–	–	71200	–	–	–	–
N[C@@H](Cc1ccc(N(CCCl)CCCl)cc1)C(=O)O [MELPHALAN]	–	43700	43700	66100	–	–	38900	41700	2040	–	66100	1860	30200	26900
CCN(CC)CCOc1ccc(C(=O)O)cc1	–	–	–	–	> 500	> 500000	–	2000	–	> 500000	–	–	–	–
CCN(CC)CCOc1ccc(C(=O)N2C/C(=C\c3ccccc3)C(=O)/C(=C/c3ccccc3)C2)cc1	1170	1740	43	< 10	8.23	1280	1350	–	–	1650	2630	–	< 10	< 1380
CN(C)CCOc1ccc(C(=O)N2C/C(=C\c3ccc([N+](=O)[O-])cc3)C(=O)/C(=C/c3ccc([N+](=O)[O-])cc3)C2)cc1	–	–	–	–	5.19	314	–	–	–	319	–	–	–	–
O=C1/C(=C/c2ccc([N+](=O)[O-])cc2)CN(C(=O)c2ccc(OCCN3CCOCC3)cc2)C/C1=C\c1ccc([N+](=O)[O-])cc1	–	–	–	–	6.34	343	–	–	–	379	–	–	–	–
O=C1/C(=C/c2ccccc2)CNC/C1=C\c1ccccc1	631	794	490	275	–	–	575	2000	363	–	1550	209	182	1620
CN(C)CCOc1ccc(C(=O)N2C/C(=C\c3ccc(Cl)cc3)C(=O)/C(=C/c3ccc(Cl)cc3)C2)cc1	295	1740	331	98	7.18	1440	209	263	1410	1090	1700	126	6030	1910
COc1ccc(C(=O)N2C/C(=C\c3ccccc3)C(=O)/C(=C/c3ccccc3)C2)cc1	–	–	–	–	37.8	2390	–	–	–	5000	–	–	–	–
CCN(CC)CCOc1ccc(C(=O)N2C/C(=C\c3ccc([N+](=O)[O-])cc3)C(=O)/C(=C/c3ccc([N+](=O)[O-])cc3)C2)cc1	–	–	–	–	3.63	310	–	–	–	340	–	–	–	–
Cc1ccc(/C=C2\CN(C(=O)c3ccc(OCCN4CCCCC4)cc3)C/C(=C\c3ccc(C)cc3)C2=O)cc1	1070	148	589	123	5.14	910	339	–	933	1140	6920	–	1580	1380
Cc1ccc(/C=C2\CN(C(=O)c3ccc(OCCN4CCOCC4)cc3)C/C(=C\c3ccc(C)cc3)C2=O)cc1	832	1120	275	115	21.8	1720	1020	–	1100	1360	1150	245	2450	< 708
